# Bioassay records deposited in PubChem BioAssay by several laboratories.
# APJ antag: antagonists of human apelin receptor APJ, primary screen, CHO-K1 cells, beta-arrestin complementation, luminescence | inhibition, % at 20 µM | hit rate 0.32% among 330,000 | P35414;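 active = inhibition above about 40% at 20 µM, limit read from the data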;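 also: cells challenged with 10 nM apelin-13 agonist together with compound; plate controls were apelin-13 plus DMSO wells for no effect and DMSO wells lacking apelin-13 for full effect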
# Target sequence (P35414 whole entry, looked up): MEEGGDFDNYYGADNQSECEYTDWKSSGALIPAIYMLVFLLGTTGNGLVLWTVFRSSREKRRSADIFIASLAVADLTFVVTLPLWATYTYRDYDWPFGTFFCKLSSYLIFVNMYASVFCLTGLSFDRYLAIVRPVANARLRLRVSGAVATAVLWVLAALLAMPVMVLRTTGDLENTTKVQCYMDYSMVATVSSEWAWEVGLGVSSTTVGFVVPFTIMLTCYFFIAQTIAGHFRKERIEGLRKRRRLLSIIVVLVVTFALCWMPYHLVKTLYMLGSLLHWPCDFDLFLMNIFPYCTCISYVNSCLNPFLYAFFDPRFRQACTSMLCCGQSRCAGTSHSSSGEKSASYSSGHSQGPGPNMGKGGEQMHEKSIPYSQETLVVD
# EBI2 antag: EBI2 receptor antagonists, beta-arrestin recruitment, primary screen, cell-based, luminescence, 7a,25-OHC stimulation, uHTS; inhibition, % at 5 µM; hit rate 0.81% among 360,000; 7a,25-OHC stimulated; in the data active = inhibition above about 38%;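 also: enzyme fragment complementation signal reports receptor beta-arrestin coupling in cells; 0% = agonist plus DMSO wells and 100% = wells without agonist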
# CCR6 antag: CCR6 receptor antagonists, primary screen, cell-based, CHO-K1, luminescence, beta-arrestin, uHTS; C-C chemokine receptor type 6 (Homo sapiens), P51684; CHO-K1 CCR6 PathHunter beta-arrestin, CCL20-stimulated; inhibition, % at 20 µM; hit rate 0.49% among 340,000; AID 493098, 2011;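 active = compounds whose inhibition of the agonist-driven luminescence signal at 20 µM reaches about 50%, limit read from the data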;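 also: cells stimulated with CCL20 at 14 nM final; plate controls were DMSO with CCL20 for no effect and DMSO without agonist for full effect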
# CXCR6 block: CXCR6 receptor inhibitors, primary screen, cell-based, beta-arrestin, luminescence, CHO-K1 PathHunter, 1536-well | inhibition, % at 20 µM | hit rate 0.36% among 360,000; in the data active = inhibition above about 34%, passing the limit was not always enough;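 also: antagonist mode with CXCL16 agonist at 10 nM final; 0% = 10 nM CXCL16 with DMSO and 100% = unstimulated wells without agonist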
# HTR2A ag: mouse Htr2a agonists via beta-arrestin recruitment, primary screen, cell-based, luminescence; 5-hydroxytryptamine receptor 2A (Mus musculus), P35363; CHO-K1 mHTR2A beta-arrestin complementation; percent of 30 µM serotonin response; activation, % at 7.6 µM; hit rate 0.66% among 360,000; AID 624169, 2012;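 active = activation above a run cutoff, the mean activation of all tested compounds plus 3 SD, cut at about 14% in these data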;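 also: 0% = plate median of compound wells and 100% = 30 µM serotonin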
# APJ agonist: agonists of human apelin receptor APJ, primary screen, CHO-K1 cells, PathHunter beta-arrestin, luminescence; 0% DMSO wells, 100% apelin; AID 2520, 2010; hit rate 0.11% among 330,000; activation, % at 20 µM; P35414;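 active = activation more than six SD over the plate average, tested at 20 µM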;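 also: 0% = DMSO alone and 100% = apelin-13 at 10 nM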
#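 Test system – PathHunter CHO-K1 APJ (AGTRL-1) beta-arrestin reporter cells · Input – 1000 cells/well · Compound – single test compound dose, 20 µM final, 1% DMSO · Times – compound stimulation 90 min at 25 °C, detection 60 min · Technique – beta-gal luminescence · Read-out basis – APJ–arrestin association signal · Control set – negative DMSO alone, positive Apelin-13 at 10 nM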
# APJ antag conf: APJ antagonists blocking beta-arrestin recruitment, confirmation, cell-based, luminescence, single concentration, uHTS hits; shares compounds with APJ antag; inhibition, % at 20 µM; antagonist mode; hit rate 66% among 950; AID 2766, 2010; in the data active = inhibition above about 50%
# CXCR6 antag conf: CXCR6 receptor antagonists, confirmation, cell-based, single concentration, beta-arrestin, luminescence. shares compounds with CXCR6 block. CHO-K1 CXCR6 PathHunter beta-arrestin. inhibition, % at 20 µM. hit rate 65% among 700. AID 602409, 2012;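 active = mean inhibition over four retests above 40%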;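 also: receptor stimulated with 10 nM CXCL16 agonist; beta-galactosidase fragment complementation upon beta-arrestin recruitment to receptor; plate controls were CXCL16 plus DMSO for no effect and DMSO without CXCL16 for full effect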
# EBI2 antag conf: EBI2 antagonist hit retest, beta-arrestin, confirmation, cell-based, single concentration, luminescence, 7a,25-OHC stimulation; shares compounds with EBI2 antag; 7a,25-OHC antagonism; inhibition, % at 5 µM; hit rate 29% among 2,400; AID 651997, 2013;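 active = inhibition of at least 50%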
# EBI2 ag: EBI2 agonist activity of antagonist hits, confirmation, counter-screen for EBI2 antagonist project, cell-based, single concentration, agonist mode, luminescence; 2,400 tested, under 10 active; shares compounds with EBI2 antag; EBI2-expressing cells, 60 min; 0% vehicle, 100% 7α,25-dihydroxycholesterol control; activation, % at 5 µM;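 active = activation of at least 50%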
# bGal cs: E. coli beta-galactosidase enzyme inhibition, confirmation, counter-screen for EBI2 antagonist project, biochemical, luminescence, single concentration; hit rate 1% among 2,400; inhibition, % at 5 µM; purified beta-galactosidase, luminescent Galacton Star, 15 min; AID 652176, 2013; shares compounds with EBI2 antag;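 active = replicate-average signal at least 3 plate SD below neutral wells, shown as high inhibition, flagging enzyme-inhibiting false positives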;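 also: 0% = DMSO wells with enzyme and 100% = wells lacking enzyme; higher means stronger loss of beta-gal luminescence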
# The depositor's hits bear a star; x = not tested or not shown. The list is not random: actives were taken first. Their share in the collection is about 2.1%.
SMILES,APJ antag,EBI2 antag,CCR6 antag,CXCR6 block,HTR2A ag,APJ agonist,APJ antag conf,EBI2 antag conf,EBI2 ag,bGal cs,others
C[C@H]1CN([C@@H](C)CO)C(=O)c2cc(NS(=O)(=O)c3ccc(F)cc3)ccc2O[C@H]1CN(C)S(=O)(=O)c1cn(C)cn1,-15,7,12,2,1,-1,x,x,x,x,
Cc1cc(O)ccc1NC(=S)NC(=O)c1cncc(Br)c1,43*,6,70*,51*,-4,-8,82*,x,x,x,CXCR6 antag conf=48*
C/C(=N\NC(=O)COc1ccccc1-c1ccccc1)c1ccccn1,62*,62*,89*,66*,1,-10,88*,71*,-1,5,CXCR6 antag conf=102*
O=C1NC(=Nc2cccnc2)S/C1=C/c1ccc(F)cc1,-8,0,8,-2,4,0,x,x,x,x,
COc1ccc(C(=O)Nc2nc(C)cc(C)n2)cc1[N+](=O)[O-],-6,-1,11,-10,3,-4,x,x,x,x,
Cn1c(NCCN2CCOCC2)nc2c1c(=O)n(Cc1cccc(Cl)c1)c(=O)n2C,6,-2,2,-10,-5,-2,x,x,x,x,
CCOc1ccc(-c2csc(/C(C#N)=C\c3ccc(O)c([N+](=O)[O-])c3)n2)cc1,50*,1,55*,39*,-1,-5,61*,x,x,x,CXCR6 antag conf=39
O=C(Cn1c(C(=O)c2ccccc2)nc2ccccc21)c1ccc(Cl)cc1,x,-11,20,11,1,x,x,x,x,x,
Cc1ccc(C(=O)COC(=O)CCC(=O)Nc2ccccc2Cl)cc1[N+](=O)[O-],44*,12,33,17,-1,-8,75*,x,x,x,
Cc1cc(C(=O)N2CCN(c3cccc(Cl)c3)CC2)c(C)o1,16,1,9,-2,-1,-3,x,x,x,x,
CCOC(=O)C1=C(C)NC(=S)NC1c1ccc(OCC(=O)N2CCCCCC2)cc1 (stereo unspecified),-19,-11,2,6,0,0,x,x,x,x,
O=[N+]([O-])c1c(Nc2ccc(O)cc2)cc(Cl)c2nonc12,96*,94*,107*,107*,-11,-14,126*,x,x,x,CXCR6 antag conf=109*
CCOC(=O)C1C(C)N=C2SCC(=O)N2C1c1cccc(Br)c1 (stereo unspecified),41*,38*,23,-2,2,-6,33,-6,-1,-11,
CC1(C)CC(=O)C(C=Nc2ccc(C(=O)c3ccccc3)cc2N=CC2=C(O)CC(C)(C)CC2=O)=C(O)C1,120*,74*,111*,103*,3,-18,156*,93*,-6,83*,CXCR6 antag conf=114*
CCCC/C=C1/CCC(CN(C)C)C1=O (stereo unspecified),x,-1,52*,34*,-2,x,x,x,x,x,CXCR6 antag conf=48*
O=C(NCc1ccc2c(c1)CCO2)Nc1cccc(C(F)(F)F)c1,-8,1,6,4,0,3,x,x,x,x,
CCC1=C(Nc2ccccc2)COC1=O,x,2,x,3,1,x,x,x,x,x,
